Screening results as filed in PubChem.
The sample as a whole holds a higher share of hits than the screen did.
HCT116 PTEN-null = PTEN-deleted cell growth suppression. HCT116 PTEN-null viability, CellTiter-Glo, 60 h; stronger effect = lower value. viability, % at 10 µM. actives 1.2% (n = 140,000);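 active = viability at or below a set limit, 4 SD under the median of all tested compounds, cut at about 3.7% in these data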;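 also: PTEN knockout HCT116 line with beta catenin targeted HCT116 as companion control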
HUVEC inhibit = inhibitors of human endothelial cell proliferation; HUVEC proliferation, CellTiter-Glo luminescence, 72 h; stronger effect = lower value; viability, % at 10 µM (by protocol); actives 1.1% (n = 86,000); AID 648;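 active = viability at or below 30%; inactive = viability above 30%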;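 also: 100% = median luminescence of DMSO-only cell control wells on each plate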
HCT116 bCat-KO = beta-catenin-lacking colon tumor cell growth suppression; actives 1.5% (n = 140,000); HCT116 beta-catenin knockout viability, CellTiter-Glo, 60 h; stronger effect = lower value; viability, % at 10 µM;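 active = viability at or under a set limit, the compound median less 4 SD, cut at about 6% in these data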;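 also: 0% = Hyamine 1622 control at 20 µM and 100% = untreated cell control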
Fibroblast inh = blocks proliferation of human lung fibroblasts; LL 47 human lung fibroblast viability, ATP luminescence; stronger effect = lower value; viability, % at 10 µM; actives 1.1% (n = 85,000); AID 719;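 active = viability at or below 50% in the single dose screen; inactive = viability above 50%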;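 also: compound exposure lasted 72 h before the ATP readout; 100% = median luminescence of untreated cell-only wells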
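test system = LL 47 human lung fibroblasts | amount = 1,150 fibroblasts seeded per well | medium = 15% FBS in IMEM | times = overnight cell rest, 72 h compound treatment at 37 °C | measured by = CellTiter-Glo luminescence measuring cellular ATP | read-out = viability percentage against median untreated-cell control | benchmarks = cell-only wells, no compound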
H69AR inhibit = blocks growth of human H69AR lung tumor cells. H69AR lung tumor viability, ATP luminescence, 72 h; stronger effect = lower value. AID 598. viability, % at 10 µM. actives 6% (n = 85,000);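 active = viability at or below 40%; inactive = viability above 40%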;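 also: multidrug resistant small cell line overexpressing MRP-1 efflux transporter; 100% = mean luminescence of untreated control wells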
Phagocytosis inh = blocks phagocytosis by macrophages. AID 1029. J774A.1 macrophage IgG-bead phagocytosis, imaging. actives 0.07% (n = 110,000). inhibition, % at 5 µM;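 active = inhibition above the mean of the plate negative controls plus 5 SD, cut at about 13% in these data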;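 also: phagocytic index as fraction of beads internalized from green versus red external bead signal; plate controls were DMSO negative control for no effect and cytochalasin-D positive control for full effect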
Starred values were filed as active, the others as inactive; x = no result given.

SMILES	HCT116 PTEN-null	HUVEC inhibit	HCT116 bCat-KO	Fibroblast inh	H69AR inhibit	Phagocytosis inh
N#Cc1c(NC(=O)CSc2ncn[nH]2)sc2c1CCCC2	92	86	92	90	18*	0
COc1ccc(OC)c(C(C)NC(=O)c2ccco2)c1 (centres undefined)	58	85	54	100	22*	0
CC(C)(C=O)C1=CC(=O)c2ccccc2C1=O	1.7*	x	1.3*	x	x	13
CCOC(=O)c1cccc(Nc2ncnc3ccc(C)cc23)c1	46	84	43	90	22*	-1
O=C1C(Cl)=C(Nc2ccccc2O)C(=O)N1CCc1ccccc1	81	x	84	x	x	x
CC(CNC(=O)C1CCCCC1C(=O)O)c1ccccc1 (centres undefined)	101	102	94	107	96	2
CC(C)(C)C1CCc2c(sc(NC(=O)c3ccco3)c2C(N)=O)C1 (centres undefined)	51	75	41	59	39*	x
S=c1[nH]nc(-c2ccco2)n1/N=C/c1ccc(Cl)cc1	91	x	99	x	x	-3
COc1ccc(-c2cc(-c3ccc(OC)cc3)nc(-c3ccc4c(c3)NC(=O)CO4)c2)cc1	2.4*	x	2.7*	x	x	4
Cc1cc(N2CCN(Cc3ccccc3)CC2)n2nc(C)c(-c3ccccc3)c2n1	61	77	46	92	19*	1
O=C(CCN1CCc2ccccc2C1)c1ccc2c(c1)OCCO2	80	87	64	80	0.7*	0
COc1cccc(C(=O)Nc2ccc(-c3nnc(-c4ccco4)o3)cc2)c1	97	x	94	x	x	x
S=C(Nc1ccccc1)Nc1nc2ccccc2n1CCOc1ccccc1	1.2*	x	1.6*	x	x	-5
O=C(Cc1ccc(Cl)cc1)Nc1ccc(SC(F)F)cc1	88	x	90	x	x	0
O=C(OCC(=O)N1CCN(C(=O)c2ccco2)CC1)c1ccccc1C(=O)c1ccccc1	103	100	104	95	83	-1
COc1cc2nc(SCc3ccc(Cl)cc3Cl)n(Cc3cccs3)c(=N)c2cc1OC	59	x	59	x	x	x
COC(=O)c1ccc(-c2nc3ccccc3o2)cc1	x	94	x	110	86	0
O=C(O)CCCCCNCc1ccncc1	90	x	94	x	x	1
Cc1cccc(N2CCN(CC(O)COCc3cccs3)CC2)c1C (centres undefined)	62	x	69	x	x	-8
Oc1ccc(Cl)cc1-c1cc(-c2ccccc2)n[nH]1	16	31	10	77	4.3*	0
COC(=O)COc1ccc(S(=O)(=O)N2CCc3ccccc3C2)cc1	106	19*	98	25*	109	x
Cc1ccccc1N1C(=O)C(Oc2ccc(Cl)cc2)C1CNC(C)(C)C (centres undefined)	58	x	61	x	x	-4
CC(=O)Oc1ccc(N2C(=O)C3C4C=CC(CO)(O4)C3C2=O)cc1 (centres undefined)	90	93	92	99	89	0
O=C(CN1CCC(n2nnc3cc(F)ccc32)CC1)NC1CC1	96	97	96	103	90	0
Cc1cccnc1NC(=O)c1c(O)c2cccc3c2n(c1=O)CCC3	78	75	88	96	2.8*	0
Oc1ccccc1-c1nc2cnccn2c1Nc1ccc2c(c1)OCCO2	3.3*	94	4.3*	93	80	x
CC(NC(=O)c1ccco1)c1ccc2c(c1)OCCO2 (centres undefined)	97	105	94	100	106	x
COCCNC(=O)CSc1nc2cc(OC)c(OC)cc2c(=O)n1Cc1ccco1	88	90	94	96	93	x
O=C(Cn1nnc(-c2ccc(Cl)cc2)n1)NCC1CCCCC1	83	87	92	91	87	2
